Screens deposited in PubChem BioAssay by several laboratories.
VLA-4 inh: inhibition in a human VLA-4 binding assay | VLA-4 expressing cells, ligand binding flow cytometry | 330,000 tested, 0.2% active | inhibition, % (about 7 µM as worked out from the volumes in the protocol) | AID 2557; in the data active means inhibition above about 50%
Target sequence (P13612 whole entry, looked up): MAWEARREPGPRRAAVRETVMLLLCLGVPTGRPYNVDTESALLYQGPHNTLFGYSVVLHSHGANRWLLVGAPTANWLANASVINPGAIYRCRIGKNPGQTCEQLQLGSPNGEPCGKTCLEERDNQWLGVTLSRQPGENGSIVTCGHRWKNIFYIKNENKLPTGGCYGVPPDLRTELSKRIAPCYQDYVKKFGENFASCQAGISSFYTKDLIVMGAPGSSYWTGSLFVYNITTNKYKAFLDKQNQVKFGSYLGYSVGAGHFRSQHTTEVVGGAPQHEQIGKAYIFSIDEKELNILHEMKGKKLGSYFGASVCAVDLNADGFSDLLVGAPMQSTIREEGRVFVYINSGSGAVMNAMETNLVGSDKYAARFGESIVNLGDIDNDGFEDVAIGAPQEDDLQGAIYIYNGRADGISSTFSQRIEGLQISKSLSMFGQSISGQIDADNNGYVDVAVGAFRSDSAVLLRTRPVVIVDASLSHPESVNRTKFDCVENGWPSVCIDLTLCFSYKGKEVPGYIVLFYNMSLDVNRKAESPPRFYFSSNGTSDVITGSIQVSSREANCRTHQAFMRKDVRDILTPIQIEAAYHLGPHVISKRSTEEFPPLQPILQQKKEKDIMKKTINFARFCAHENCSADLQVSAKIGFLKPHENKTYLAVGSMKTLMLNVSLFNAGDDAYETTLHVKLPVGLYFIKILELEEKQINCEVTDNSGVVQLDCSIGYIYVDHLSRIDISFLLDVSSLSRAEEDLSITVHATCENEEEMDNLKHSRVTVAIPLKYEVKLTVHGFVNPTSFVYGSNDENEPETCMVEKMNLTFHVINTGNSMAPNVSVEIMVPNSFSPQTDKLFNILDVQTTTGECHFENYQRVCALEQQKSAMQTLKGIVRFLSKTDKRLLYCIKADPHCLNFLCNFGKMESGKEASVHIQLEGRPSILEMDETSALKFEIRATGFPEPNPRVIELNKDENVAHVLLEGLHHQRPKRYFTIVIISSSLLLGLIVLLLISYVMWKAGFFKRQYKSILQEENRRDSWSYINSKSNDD
CHOP UPR activ: apoptotic UPR (CHOP) activation; 330,000 tested, 0.34% active; CHO-CHOP luciferase reporter, luminescence; percent of tunicamycin response over DMSO baseline; activation, % at 10 µM;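 active means at 10 µM dose, activation of 40% or more, normalized to positive control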
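Dosing – one dose, 10 µM in 0.5% DMSO · System – CHO-CHOP cells, stable luciferase reporter of PERK-eIF2a-CHOP signalling · Input – 500 cells/well · Control set – tunicamycin 10 µg/mL final as positive, DMSO-only wells as negative · Timing – 6 h compound treatment, 37 °C · Measure – % activation vs tunicamycin · Technique – luminescence read with Steady-Glo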
UPR XBP1 act: activators of adaptive arm of unfolded protein response (XBP1); CHO-XBP1 luciferase reporter, IRE1-XBP1 UPR activation, luminescence; percent of tunicamycin response, DMSO as zero; activation, % at 20 µM; 330,000 tested, 0.33% active; AID 463104;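 active means versus positive control, 20 µM dose yields 30% or more activation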
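Assay system: IRE1-XBP1 luciferase reporter CHO line. Input: 1000 cells/well. Buffer or medium: F12 with 10% serum. Doses: 20 µM, 1% DMSO. Times: overnight seeding at 37 °C, 6 h compound treatment at 37 °C. Technique: Steady-Glo luciferase glow luminescence, 10 min after reagent addition.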
CHOP inhibitor: CHOP inhibition in unfolded protein response. CHO-K1 CHOP-promoter luciferase, tunicamycin-induced, 15-18 h. inhibition, % at 10 µM. 220,000 tested, 3.8% active. AID 2732;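 active means compounds that reduced the stress-induced luciferase reporter signal by more than about 70% of percent inhibition, limit read from the data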
Beta2AR agonist: activates human beta-2 adrenergic receptor causing internalization; AID 504454; 340,000 tested, 0.43% active; response, % (no concentration beside the values); Am2.2-beta2AR cells, FAP receptor internalization, flow cytometry;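 active means response above a set limit, near 3 SD of response in nonfluorescent compounds, cut at about 42% in these data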
CHOP confirm: confirmation of CHOP induction inhibitors | 2,100 tested, 45% active | CHO-CHOP promoter luciferase reporter, tunicamycin-induced, luminescence | inhibition, % at 10 µM | AID 504437 | shares compounds with CHOP inhibitor;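 active means mean of three repeat readings of reporter signal inhibition above a set limit, cut at about 70% in these data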
Each line names hits and unclear results; the compound was inactive in the other large screens (follow-up assays come after a bar, where shown). Shown is part of a subset that was picked to be rich in hits.

O=C(O)CCN1C(=O)/C(=C/c2cn(-c3ccccc3)nc2-c2cccs2)SC1=S	CHOP inhibitor 102 (no result: VLA-4 inh) | CHOP confirm inactive
Cc1ccc2c(C)nc(Nc3nc(CSc4nc5ccccc5[nH]4)cc(=O)[nH]3)nc2c1	CHOP inhibitor 104.4 | CHOP confirm 105.7
COc1ccc(-c2cc(C(=O)N3CCN(c4ncccn4)CC3)c3ccccc3n2)cc1OC	none (no result: CHOP inhibitor)
O=C(Cn1nnc(-c2ccccc2)n1)Nc1cccc(S(=O)(=O)N2CCOCC2)c1	none (no result: CHOP inhibitor)
Cc1ccccc1NC(=O)C(=Cc1ccc(C(=O)O)cc1)C(=O)Nc1ccccc1C	CHOP inhibitor 103 (no result: VLA-4 inh, CHOP UPR activ, UPR XBP1 act) | CHOP confirm inactive
CC1=CN2C(=N)/C(=C/c3ccc([N+](=O)[O-])o3)C(=O)N=C2S1	CHOP inhibitor 107 (no result: CHOP UPR activ, UPR XBP1 act) | CHOP confirm inactive
O=[N+]([O-])c1ccc(S(=O)(=O)Nc2ccc(-c3csc(-c4ccccc4)n3)cc2)cc1	none (no result: Beta2AR agonist)
O=C(Nc1nccs1)c1ncc(Cl)c(Cl)c1Cl	none (no result: CHOP inhibitor)
COc1ccc(C2=NN(C(=O)c3ccco3)C(c3cc4ccccc4nc3Cl)C2)cc1 (stereo not drawn)	CHOP inhibitor 103 (no result: Beta2AR agonist) | CHOP confirm 71
O=C(NC(=S)NC(CO)Cc1ccccc1)c1ccc(F)cc1 (stereo not drawn)	none (no result: CHOP inhibitor)
CCOC(=O)/C(=C/c1ccc(OC(=O)c2ccccc2)cc1)C(C)=O	CHOP inhibitor 101 | CHOP confirm inactive
OC(CNCCc1ccc(C(F)(F)F)cc1)COc1cccc2ccccc12 (stereo not drawn)	CHOP inhibitor 108 | CHOP confirm 134
COc1ccc(NC(=O)CSc2nnc3n2CCCCC3)cc1S(=O)(=O)N1CCOCC1	none (no result: CHOP inhibitor)
Cc1nc(N)sc1-c1csc(Nc2ncccn2)n1	CHOP inhibitor 103 (no result: VLA-4 inh, CHOP UPR activ, UPR XBP1 act) | CHOP confirm inactive
CS(=O)(=O)c1ccc(C(=O)OCC(=O)NC(=O)C2CCCCC2)cc1[N+](=O)[O-]	CHOP inhibitor 97 | CHOP confirm inactive
COc1ccc(S(=O)(=O)Nc2ccccn2)cc1	none (no result: CHOP inhibitor)
CC1CC1C(=O)OCC(=O)Nc1ccc(Cl)cn1 (stereo not drawn)	none (no result: CHOP inhibitor)
CC(=O)Nc1ccc(N2CCCCC2)c(C(=O)Nc2cccc(C)c2)c1	none
C(=C1/CCCC2=C1Nc1ncnn1C2c1ccccc1)/c1ccccc1 (stereo not drawn)	CHOP inhibitor 112 (no result: Beta2AR agonist) | CHOP confirm inactive
O=C(ONc1ccc(N=NC(=O)c2ccccc2O)cc1)c1ccccc1	CHOP inhibitor 107 | CHOP confirm 132
CSc1nc(C)c(Cc2c(F)cccc2Cl)c(=O)[nH]1	none
COc1cccc2sc(NC(=O)c3ccc(Br)s3)nc12	CHOP inhibitor 104 | CHOP confirm inactive
CCCCc1c(C)nn(-c2nnc3c4ccccc4n(CC)c3n2)c1C	CHOP inhibitor 105 | CHOP confirm 99
O=C(Nc1nc2ccccc2s1)C1CC(=O)N(c2ccc(Br)cc2)C1 (stereo not drawn)	CHOP inhibitor 96 | CHOP confirm inactive
OCCCNc1cc(-c2ccnc(Nc3cccc(Cl)c3)n2)ccn1	CHOP inhibitor 103 | CHOP confirm 107
CCOc1ccccc1NC(=O)CCSc1nc2n[nH]c(C)c2c(=N)n1-c1ccccc1Cl	UPR XBP1 act 110, CHOP inhibitor 101 | CHOP confirm inactive
O=CNC1CCCc2c1[nH]c1ccc(Cl)cc21 (stereo not drawn)	none
Cc1c(Cl)c([N+](=O)[O-])nn1CCCC(=O)Nc1sc2c(c1C#N)CCC2	none
CCCC(=O)Nc1cc2c3c(c1)C(C)C(=O)N3CCC2 (stereo not drawn)	none (no result: CHOP inhibitor)
COc1ccc(C(C)=O)cc1COC(=O)CCNS(=O)(=O)c1ccc(C)cc1	none (no result: CHOP inhibitor)
O=C(Nc1cccc(C(F)(F)F)c1)NC1CCN(S(=O)(=O)c2ccc(F)cc2)CC1	CHOP inhibitor 100 | CHOP confirm 94
O=C(COC(=O)Cn1[nH]c(=O)c2ccccc2c1=O)NNC(=O)c1ccc(Br)cc1	none (no result: CHOP inhibitor)
Cn1nnc(-c2ccc(OCc3ccccc3F)cc2)n1	none
Cc1cccc(N(C(=O)C(F)(F)F)C(C(=O)NC2CCCCC2)c2cccs2)c1 (stereo not drawn)	none
COc1ccc(CCNC(=O)C2CCN(Cc3nc(-c4ccccc4C)oc3C)CC2)cc1OC	none
Cc1cc(/C=N/n2cnnc2)c(C)n1-c1ccc(OCc2ccc(Cl)cc2)cc1	CHOP inhibitor 99 | CHOP confirm 91
COc1ccc(S(=O)(=O)Nc2ccc(Cc3ccncc3)cc2)cc1C	none (no result: CHOP inhibitor)
COc1ccc(NC(=O)c2cc3cccc(OC)c3oc2=Nc2ccc(C(=O)O)cc2)cc1OC	CHOP inhibitor 103 (no result: VLA-4 inh, CHOP UPR activ, UPR XBP1 act) | CHOP confirm 110
O=C(/C=C/c1ccccc1)NC(NC(=S)Nc1ccc(Cl)cc1)C(Cl)(Cl)Cl (stereo not drawn)	CHOP inhibitor 109 | CHOP confirm inactive
COc1ccc(-c2nc(C)ncc2-c2ccccc2)c(O)c1	none (no result: CHOP inhibitor)
CCOC(=O)c1c(CSc2ccccc2)oc2ccc(O)cc12	CHOP inhibitor 105 | CHOP confirm inactive
Cc1ccc(S(=O)(=O)Nc2ccc(-c3nnc(SCc4ccccc4Cl)o3)cc2)cc1	none
C/C(=N\N=C1\NC(=O)C(CC(=O)Nc2ccc(C)c(Cl)c2)S1)C(C)(C)C (stereo not drawn)	CHOP inhibitor 106 | CHOP confirm 107
O=C(c1cc(COc2ccc(F)cc2Cl)on1)N1C[C@H]2CC[C@H]1C2	none (no result: CHOP inhibitor)
CCCCc1ccc(NC(=S)Nc2ccc(Cl)c(S(=O)(=O)N(C)C)c2)cc1	CHOP inhibitor 105 (no result: CHOP UPR activ, UPR XBP1 act) | CHOP confirm 83
O=C(Cc1cccc(NC(=O)C2CCN(C(=O)C3CCCCC3)CC2)c1)Nc1cccc(C(=O)N2CCCC2)c1	none (no result: CHOP inhibitor)
Cc1cccnc1NC(=O)c1c(O)c2ccccc2n(C)c1=O	CHOP inhibitor 97.9 | CHOP confirm 99.6
N#Cc1c(NC(=O)COC(=O)c2nccnc2N)sc2c1CCCC2	none (no result: CHOP inhibitor)
COc1ccc(CN2CCN(C(=O)C3CCC(CNS(=O)(=O)c4ccccc4)CC3)CC2)c(OC)c1OC (stereo not drawn)	none
Cc1onc(-c2ccccc2)c1C(=O)Nc1ccc(S(=O)(=O)N2CCOCC2)cc1	none (no result: CHOP inhibitor)
O=C1CCCc2c1[nH]c1ccccc21	none
CCCCC1=CC2=C(c3ccco3)C(=O)C(C)(OC(=O)c3ccc(OC)cc3)C(=O)C2=CN1c1ccccc1 (stereo not drawn)	CHOP inhibitor 103.8 | CHOP confirm inactive
COC(=O)c1cn(Nc2ncc(C(F)(F)F)cc2Cl)c(=O)c2ccccc12	CHOP inhibitor 99 | CHOP confirm inactive
O/N=C/c1cc(Cl)ccc1OCc1cccc2ccccc12	CHOP inhibitor 113 (no result: Beta2AR agonist) | CHOP confirm inactive
Cc1cc(S(=O)(=O)Nc2ccc(N3CCOCC3)cc2)ccc1Br	none (no result: CHOP inhibitor)
CCCCNS(=O)(=O)c1ccc2nc(-c3cccnc3)cc(C(=O)NC3CCCC3)c2c1	CHOP inhibitor 101.8 | CHOP confirm 107.2
